According to publication PMC3179183 (Bioorganic & medicinal chemistry letters, 2010):
Where two headings read alike, the source gives them in different places. Blank lines part the entries; values can stand above or below the molecule they belong to.

What was measured:
[1] = molecular target: T1, M5 (Homo sapiens, UniProt P08912); assay type: cell-based; details: single point 10 µM, M5-CHO cells
T1 sequence (P08912 1-532): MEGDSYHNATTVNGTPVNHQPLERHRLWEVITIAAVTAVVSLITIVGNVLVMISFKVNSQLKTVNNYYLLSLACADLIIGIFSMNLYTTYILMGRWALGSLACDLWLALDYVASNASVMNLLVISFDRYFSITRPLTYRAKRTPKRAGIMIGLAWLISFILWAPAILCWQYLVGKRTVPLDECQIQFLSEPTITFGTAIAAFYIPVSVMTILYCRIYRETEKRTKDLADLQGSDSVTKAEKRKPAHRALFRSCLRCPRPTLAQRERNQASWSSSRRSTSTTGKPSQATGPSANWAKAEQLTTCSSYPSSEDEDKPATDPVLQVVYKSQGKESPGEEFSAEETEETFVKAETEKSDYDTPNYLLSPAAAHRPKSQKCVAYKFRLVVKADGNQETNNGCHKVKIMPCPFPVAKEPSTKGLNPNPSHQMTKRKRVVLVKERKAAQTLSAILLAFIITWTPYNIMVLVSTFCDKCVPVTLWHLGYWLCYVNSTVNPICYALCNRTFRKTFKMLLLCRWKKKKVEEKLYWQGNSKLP

[2] = molecular target: T1, M5; test: M5 PAM activity, mobilization of intracellular calcium in M5 CHO cells; assay type: cell-based
[3] = molecular target: T1, M5; details: read-out: M5 EC50; vs. M2–M5; cited from earlier work
[4] = molecular target: T2, M1 (Homo sapiens, UniProt P11229); details: read-out: M1 EC50, cited from earlier work
T2 sequence (P11229 1-460): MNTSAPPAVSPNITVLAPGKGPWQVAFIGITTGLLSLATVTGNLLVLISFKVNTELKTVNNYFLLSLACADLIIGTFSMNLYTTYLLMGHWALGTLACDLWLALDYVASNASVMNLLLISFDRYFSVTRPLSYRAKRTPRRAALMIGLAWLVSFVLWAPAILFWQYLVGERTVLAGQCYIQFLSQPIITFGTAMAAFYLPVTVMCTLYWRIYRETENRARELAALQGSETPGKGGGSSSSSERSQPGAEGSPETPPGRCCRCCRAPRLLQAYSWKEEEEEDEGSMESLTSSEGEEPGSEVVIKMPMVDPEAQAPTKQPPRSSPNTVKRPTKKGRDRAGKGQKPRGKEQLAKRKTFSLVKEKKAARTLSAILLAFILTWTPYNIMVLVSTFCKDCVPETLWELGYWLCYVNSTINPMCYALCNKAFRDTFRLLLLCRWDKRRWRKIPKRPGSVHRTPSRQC

[5] = molecular target: T3, M2 (Homo sapiens, UniProt P08172); details: read-out: M2 EC50, cited from earlier work
T3 sequence (P08172 1-466): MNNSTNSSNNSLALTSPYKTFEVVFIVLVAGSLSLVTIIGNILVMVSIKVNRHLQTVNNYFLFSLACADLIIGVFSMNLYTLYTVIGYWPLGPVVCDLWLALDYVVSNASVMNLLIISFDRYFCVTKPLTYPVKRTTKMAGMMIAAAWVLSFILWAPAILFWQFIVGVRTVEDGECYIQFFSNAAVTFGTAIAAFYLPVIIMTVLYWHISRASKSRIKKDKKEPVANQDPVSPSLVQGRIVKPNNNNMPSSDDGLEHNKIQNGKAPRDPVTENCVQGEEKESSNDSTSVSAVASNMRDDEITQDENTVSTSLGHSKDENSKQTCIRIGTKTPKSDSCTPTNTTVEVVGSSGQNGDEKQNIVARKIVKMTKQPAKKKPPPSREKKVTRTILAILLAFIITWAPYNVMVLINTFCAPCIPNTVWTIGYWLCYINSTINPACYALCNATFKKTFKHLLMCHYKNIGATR

[6] = molecular target: T4, M3 (Homo sapiens, UniProt P20309); details: read-out: M3 EC50, cited from earlier work
T4 sequence (P20309 whole entry): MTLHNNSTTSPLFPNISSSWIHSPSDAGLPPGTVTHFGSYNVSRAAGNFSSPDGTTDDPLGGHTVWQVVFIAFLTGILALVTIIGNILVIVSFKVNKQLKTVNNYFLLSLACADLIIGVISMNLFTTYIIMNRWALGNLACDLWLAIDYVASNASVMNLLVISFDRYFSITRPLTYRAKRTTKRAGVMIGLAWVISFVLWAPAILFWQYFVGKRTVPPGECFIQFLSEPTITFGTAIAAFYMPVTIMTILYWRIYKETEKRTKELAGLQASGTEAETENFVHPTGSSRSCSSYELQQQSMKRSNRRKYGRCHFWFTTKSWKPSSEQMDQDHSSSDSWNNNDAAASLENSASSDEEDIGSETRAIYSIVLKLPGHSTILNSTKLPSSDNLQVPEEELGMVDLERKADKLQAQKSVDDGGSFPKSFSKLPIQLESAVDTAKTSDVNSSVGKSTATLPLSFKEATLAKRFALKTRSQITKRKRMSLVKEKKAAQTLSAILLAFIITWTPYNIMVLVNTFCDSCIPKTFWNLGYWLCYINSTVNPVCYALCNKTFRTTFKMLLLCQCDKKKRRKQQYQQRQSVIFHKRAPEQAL

[7] = molecular target: T5, M4 (Homo sapiens, UniProt P08173); details: read-out: M4 EC50, cited from earlier work
T5 sequence (P08173 1-479): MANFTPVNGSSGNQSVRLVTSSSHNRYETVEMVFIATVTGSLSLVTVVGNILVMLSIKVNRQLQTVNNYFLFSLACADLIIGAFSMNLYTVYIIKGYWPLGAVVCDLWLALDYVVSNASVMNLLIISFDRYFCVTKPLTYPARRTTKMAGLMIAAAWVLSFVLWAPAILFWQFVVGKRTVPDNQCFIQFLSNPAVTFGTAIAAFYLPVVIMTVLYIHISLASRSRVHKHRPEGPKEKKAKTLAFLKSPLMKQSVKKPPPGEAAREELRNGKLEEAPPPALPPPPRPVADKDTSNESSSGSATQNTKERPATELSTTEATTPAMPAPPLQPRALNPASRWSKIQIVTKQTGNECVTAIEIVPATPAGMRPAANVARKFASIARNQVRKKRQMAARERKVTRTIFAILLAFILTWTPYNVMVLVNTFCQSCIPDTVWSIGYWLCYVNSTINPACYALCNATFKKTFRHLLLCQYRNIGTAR

[8] = cited from earlier work
[9] = in words; cited from earlier work
[10] = Ancillary pharmacology panel; assay type: binding
[11] = molecular target: T2, M1; test: 30 µM fold-shift selectivity assay, M1; assay type: cell-based
Summary of the method: (§1)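 Intracellular calcium mobilization in CHO cells expressing the receptor. Test compound at a fixed 30 µM, read as the fold-shift of the acetylcholine concentration-response. Data are means from at least three independent determinations.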

[12] = molecular target: T3, M2; test: 30 µM fold-shift selectivity assay, M2; assay type: cell-based
Summary of the method: (§2)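 Intracellular calcium mobilization in CHO cells expressing the receptor co-transfected with Gqi5 to couple it to calcium signalling. Test compound at a fixed 30 µM, read as the fold-shift of the acetylcholine concentration-response. Data are means from at least three independent determinations.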

[13] = molecular target: T4, M3; test: 30 µM fold-shift selectivity assay, M3; assay type: cell-based
Summary of the method: as §1

[14] = molecular target: T5, M4; test: 30 µM fold-shift selectivity assay, M4; assay type: cell-based
Summary of the method: as §2

[15] = molecular target: NET (Homo sapiens, UniProt P23975); test: Ancillary pharmacology panel, NET; assay type: binding; details: same assay panel; significant = >50% inhibition at 10 µM
Sequence of NET (P23975 whole entry): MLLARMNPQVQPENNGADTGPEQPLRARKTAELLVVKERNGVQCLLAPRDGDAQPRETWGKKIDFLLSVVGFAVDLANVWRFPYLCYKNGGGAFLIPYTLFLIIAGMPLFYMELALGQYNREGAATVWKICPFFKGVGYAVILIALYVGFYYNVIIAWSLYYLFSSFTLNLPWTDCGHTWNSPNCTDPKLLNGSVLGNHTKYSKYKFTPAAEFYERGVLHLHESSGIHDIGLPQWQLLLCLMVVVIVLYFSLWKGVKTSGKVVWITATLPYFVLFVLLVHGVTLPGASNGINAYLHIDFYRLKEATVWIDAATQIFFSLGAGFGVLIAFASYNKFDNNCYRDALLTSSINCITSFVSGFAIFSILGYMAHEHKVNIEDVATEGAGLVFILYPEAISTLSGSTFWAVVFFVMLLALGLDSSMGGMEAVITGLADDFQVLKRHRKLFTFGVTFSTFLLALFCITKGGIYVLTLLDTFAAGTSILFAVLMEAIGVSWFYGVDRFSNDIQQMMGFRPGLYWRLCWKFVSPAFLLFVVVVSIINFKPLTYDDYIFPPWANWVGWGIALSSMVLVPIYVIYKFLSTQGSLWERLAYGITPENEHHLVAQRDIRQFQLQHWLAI

[16] = molecular target: H1 (Homo sapiens, UniProt P35367); test: Ancillary pharmacology panel, H1; assay type: binding; details: same assay panel; significant = >50% inhibition at 10 µM
Sequence of H1 (P35367 whole entry): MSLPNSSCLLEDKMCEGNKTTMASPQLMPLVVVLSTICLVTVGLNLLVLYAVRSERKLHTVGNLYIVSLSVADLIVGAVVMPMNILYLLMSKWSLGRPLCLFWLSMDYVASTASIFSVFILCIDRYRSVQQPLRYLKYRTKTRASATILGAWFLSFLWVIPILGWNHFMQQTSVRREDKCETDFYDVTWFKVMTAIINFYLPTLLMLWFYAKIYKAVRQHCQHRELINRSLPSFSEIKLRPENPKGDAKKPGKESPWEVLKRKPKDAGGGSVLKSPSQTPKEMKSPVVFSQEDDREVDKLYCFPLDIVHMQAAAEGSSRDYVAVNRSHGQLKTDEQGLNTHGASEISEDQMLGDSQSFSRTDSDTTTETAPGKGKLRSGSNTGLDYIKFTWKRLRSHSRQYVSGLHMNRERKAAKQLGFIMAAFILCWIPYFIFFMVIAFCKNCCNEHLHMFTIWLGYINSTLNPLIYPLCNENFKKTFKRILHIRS

[17] = molecular target: T1, M5; test: Human M5 ACh fold-shift assay at 30 µM; assay type: cell-based

Structure (SMILES): CC1CCCN(COc2ccc3c(c2)C(=O)C(=O)N3Cc2ccc(-c3ccccc3)cc2)C1 (centres unmarked) [10ee]
- ability to potentiate an EC20 of ACh [1]: did decrease the ACh EC20

Structure (SMILES): O=C1C(=O)N(Cc2c(F)cc(-c3ccccc3)cc2F)c2ccc(OC(F)(F)F)cc21 [compound 12]
- M5 PAM activity (in words) [2]: loss in both potency and efficacy

Structure (SMILES): O=C1C(=O)N(Cc2ccc(-c3ccccc3)cc2F)c2ccc(OC(F)(F)F)cc21 [compound 11]
- M5 PAM activity (in words) [2]: loss in both potency and efficacy

Structure (SMILES): Cn1cc(-c2ccc(CN3C(=O)C(=O)c4ccccc43)c(F)c2)cn1 [compound 2]
- EC50 [3]: > 30 µM
- EC50 ([4]; PAM): 0.83 µM
- EC50 ([5]; vs. M2–M5): > 30 µM
- EC50 ([6]; vs. M2–M5): > 30 µM
- EC50 ([7]; vs. M2–M5): > 30 µM

Structure (SMILES): O=C1C(=O)N(Cc2ccc(-c3ccccc3)cc2)c2ccc(OC(F)(F)F)cc21 [compound 4]
- EC50 ([4]; vs. M1–M4): > 30 µM
- EC50 ([5]; vs. M1–M4): > 30 µM
- EC50 ([6]; vs. M1–M4): > 30 µM
- EC50 ([7]; vs. M1–M4): > 30 µM
- logP [8]: > 4.5
- solubility [9]: limited solubility

Structure (SMILES): O=C1C(=O)N(Cc2ccc3c(c2)OCO3)c2ccc(OC(F)(F)F)cc21 [compound 13]
- M5 PAM activity (in words) [2]: highly efficacious M5 PAM of comparable potency to 4

Structure (SMILES): CN(C)CCOc1ccc2c(c1)C(=O)C(=O)N2Cc1ccc(-c2ccccc2)cc1 [10gg]
- ability to potentiate an EC20 of ACh [1]: did decrease the ACh EC20

Structure (SMILES): O=C1C(=O)N(Cc2ccc(-c3ccccc3)cc2)c2ccc(OCCN3CCCC3)cc21 [10kk]
- ability to potentiate an EC20 of ACh [1]: did decrease the ACh EC20

Structure (SMILES): O=C1C(=O)N(Cc2ccc(Oc3ccccc3)cc2)c2ccc(OC(F)(F)F)cc21 [compound 5]
- number of targets with significant activity (>50% inhibition at 10 µM) ([10]; of 68 targets, 10 µM): 32 targets
- EC50 ([4]; vs. M1–M4): > 30 µM
- EC50 ([5]; vs. M1–M4): > 30 µM
- EC50 ([6]; vs. M1–M4): > 30 µM
- EC50 ([7]; vs. M1–M4): > 30 µM
- logP [8]: > 4.5
- solubility [9]: limited solubility

Now from value to molecule, other results behind:

- M5 PAM activity (in words) [2]: devoid of M5 PAM activity
Structure (SMILES): O=C1C(=O)N(Cc2ccc(-c3cccnc3)cn2)c2ccc(OC(F)(F)F)cc21 [21b]

- M5 PAM activity (in words) [2]: devoid of M5 PAM activity
Structure (SMILES): O=C1C(=O)N(Cc2ccc(-c3ccncc3)cn2)c2ccc(OC(F)(F)F)cc21 [21c]

- activity at NET [15]: significant activity
- activity at H1 [16]: significant activity
Structure (SMILES): O=C1C(=O)N(Cc2ccc(Oc3cccc(F)n3)cc2)c2ccc(OC(F)(F)F)cc21 [27b]
- effect on M1, fold-shift selectivity [11]: neither 22a nor 27b showed any significant effect
- effect on M2, fold-shift selectivity [12]: neither 22a nor 27b showed any significant effect
- effect on M3, fold-shift selectivity [13]: neither 22a nor 27b showed any significant effect
- effect on M4, fold-shift selectivity [14]: neither 22a nor 27b showed any significant effect
- number of targets with modest activities ([10]; of the 68 targets): 11 targets

- allosteric agonism [17]: ~ 20%
Structure (SMILES): O=C1C(=O)N(Cc2ccc(-c3ccccc3)nc2)c2ccc(OC(F)(F)F)cc21 [22a]
- effect on M1, fold-shift selectivity [11]: neither 22a nor 27b showed any significant effect
- effect on M2, fold-shift selectivity [12]: neither 22a nor 27b showed any significant effect
- effect on M3, fold-shift selectivity [13]: neither 22a nor 27b showed any significant effect
- effect on M4, fold-shift selectivity [14]: neither 22a nor 27b showed any significant effect
